The record followed here is ChEMBL document CHEMBL4261539, “18α-Glycyrrhetinic acid monoglucuronide as an anti-inflammatory agent through suppression of the NF-κB and MAPK signaling pathway” (Medchemcomm, 2017).

For data set [1], the system named is RAW264.7. As to the kind of experiment: Anti-inflammatory activity in mouse RAW264.7 cells assessed as inhibition of LPS-induced NO production at 40 uM preincubated for 2 hrs followed by LPS addition measured after 20 hrs by Griess assay relative to control. In kind it is functional. An outline of the steps: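 Macrophages (RAW264.7) are pretreated 2 h with compound at 40 μM, then held with or without LPS (1 μg mL–1) for 20 h. Released NO is measured with Griess reagent. Results are means ± SD (n = 3) from at least three independent experiments.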

Data set [2] is described as follows: Cytotoxicity against mouse RAW264.7 cells assessed as cell viability at 40 uM after 24 hrs by MTT assay relative to control. In kind it is cell-based. As to conditions: read-out: Activity.
Data set [3] has as its system RAW264.7. As to the kind of experiment: Anti-inflammatory activity in mouse RAW264.7 cells assessed as inhibition of LPS-induced IL-6 production at 10 to 40 uM preincubated for 2 hrs followed by LPS addition measured after 20 hrs by ELISA. In kind it is functional, cell-based. In outline:
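RAW264.7 cells are pretreated 2 h with compound at 40 or 10 μM, then held with or without LPS (1 μg mL–1) for 20 h. Supernatant IL-6 is quantified by ELISA. Results are means ± SD (n = 3) of at least three independent experiments.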

In data set [4] the test system is Mus musculus. The data set can be described thus: Anti-inflammatory activity in C57BL6 mouse model of CCl4-induced hepatic fibrosis assessed as reduction in inflammatory cell infiltration in hepatic tissue at 0.1 mg/kg, ig administered 2 times per week for 4 weeks by H and E staining based assay. It is filed as functional, organism-based. In outline: (§1)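 Male SPF C57BL6 mice (20 ± 2 g), acclimatized for at least one week under controlled temperature, humidity and light cycle. Hepatic fibrosis was induced with CCl4, with control and model groups run alongside. Liver tissue was H&E-stained and examined by light microscopy for inflammatory cell infiltration, hepatocyte degeneration and fibrosis.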

Data set [5] has as its system Mus musculus. As to the kind of experiment: Anti-inflammatory activity in C57BL6 mouse model of CCl4-induced hepatic fibrosis assessed as reduction in blue collagen fibers in hepatic tissue at 0.1 mg/kg, ig administered 2 times per week for 4 weeks by masson staining based assay. In kind it is functional, organism-based. In outline:
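Male SPF C57BL6 mice (20 ± 2 g), housed at 22 ± 2 °C and 50% humidity with a 12 h light/dark cycle, acclimatized for at least one week. CCl4-induced hepatic fibrosis model, groups compared with untreated control and CCl4 model groups. Liver sections were Masson-stained, and blue collagen fibers were scored by light microscopy.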

Data set [6] relates to Mus musculus. The data set can be described thus: Anti-inflammatory activity in C57BL6 mouse model of CCl4-induced hepatic fibrosis assessed as reduction in hepatic fibrosis at 0.1 mg/kg, ig administered 2 times per week for 4 weeks by H and E staining based assay. In kind it is functional, organism-based. An outline of the steps: as §1
Data set [7] concerns Mus musculus. The data set can be described thus: Anti-inflammatory activity in C57BL6 mouse model of CCl4-induced hepatic fibrosis assessed as reduction in blue collagen fibers in hepatic tissue at 100 to 200 mg/kg, ig administered 2 times per week for 4 weeks by masson staining based assay. In kind it is functional, organism-based. In outline:
(§2)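 Male SPF C57BL6 mice (20 ± 2 g) are acclimatized at least one week at 22 ± 2 °C, 50% humidity, 12 h light/dark, with free food and water. CCl4 induces hepatic fibrosis. Groups are control, model, colchicine 0.1 mg kg–1, and test article at 100 or 200 mg kg–1. Liver sections are scored by light microscopy after H&E and Masson staining.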

The subject of data set [8] is RAW264.7. The data set can be described thus: Anti-inflammatory activity in mouse RAW264.7 cells assessed as inhibition of LPS-induced iNOS protein expression measured after 20 hrs by Western blot analysis. In kind it is functional, cell-based. In outline: (§3)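 RAW264.7 cells are treated with graded concentrations of test article, then held with or without LPS (1 μg mL–1) for 20 h. iNOS and COX-2 protein are measured. The NF-κB inhibitor Bay 11-7082 (20 μM) serves as reference. Results are means ± SD (n = 3) of at least three independent experiments.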

The test system of data set [9] is RAW264.7. The data set can be described thus: Anti-inflammatory activity in mouse RAW264.7 cells assessed as inhibition of LPS-induced COX2 protein expression measured after 20 hrs by Western blot analysis. It is filed as functional, cell-based. An outline of the steps:
as §3

For data set [10], the system named is Mus musculus. The data set can be described thus: Anti-inflammatory activity in C57BL6 mouse model of CCl4-induced hepatic fibrosis assessed as reduction in hepatic fibrosis at 100 to 200 mg/kg, ig administered 2 times per week for 4 weeks by H and E staining based assay. In kind it is functional, organism-based. An outline of the steps: as §2
Data set [11] concerns Mus musculus. As to the kind of experiment: Anti-inflammatory activity in C57BL6 mouse model of CCl4-induced hepatic fibrosis assessed as reduction in inflammatory cell infiltration in hepatic tissue at 100 to 200 mg/kg, ig administered 2 times per week for 4 weeks by H and E staining based assay. In kind it is functional, organism-based. In outline:
as §2

For data set [12], the target named is Transcription factor p65 (Mus musculus) (UniProt Q04207). The data set can be described thus: Inhibition of LPS-induced NF-kB p65 nuclear tanslocation in mouse RAW264.7 cells at 20 to 30 uM preincubated for 1 hr followed by LPS addition measured after 3 hrs by DAPI staining based immunofluorescence assay. It is filed as cell-based. In outline:
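For p65 nuclear translocation, RAW264.7 cells are pretreated 1 h with test article, then stimulated with LPS (1 μg mL–1) for 3 h before immunofluorescence imaging.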

Data set [13] has the same target. As to the kind of experiment: Inhibition of LPS-induced NF-kB p65 phosphorylation in mouse RAW264.7 cells at 10 to 30 uM after 30 mins by Western blot analysis. It is filed as cell-based. An outline of the steps: (§4)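 RAW264.7 cells are exposed to 10–30 μM test article plus LPS (1 μg mL–1) for 30 min. Total and phosphorylated proteins are probed by western blot: NF-κB p65 and IκB, with Bay 11-7082 (20 μM) as reference, and JNK, ERK1/2 and p38 MAPK. Results are means ± SD (n = 3) from at least three independent experiments.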

Data set [14] is described as follows: Inhibition of LPS-induced IkBalpha phosphorylation in mouse RAW264.7 cells at 10 to 30 uM after 30 mins by Western blot analysis.
Data set [15] concerns RAW264.7. As to the kind of experiment: Inhibition of LPS-induced ERK phosphorylation in mouse RAW264.7 cells after 30 mins by Western blot analysis. In kind it is cell-based. An outline of the steps:
as §4

The source made the active and inactive calls. The rule behind the calls is not given here.

Chain of Transcription factor p65 (Mus musculus) (Q04207 whole entry): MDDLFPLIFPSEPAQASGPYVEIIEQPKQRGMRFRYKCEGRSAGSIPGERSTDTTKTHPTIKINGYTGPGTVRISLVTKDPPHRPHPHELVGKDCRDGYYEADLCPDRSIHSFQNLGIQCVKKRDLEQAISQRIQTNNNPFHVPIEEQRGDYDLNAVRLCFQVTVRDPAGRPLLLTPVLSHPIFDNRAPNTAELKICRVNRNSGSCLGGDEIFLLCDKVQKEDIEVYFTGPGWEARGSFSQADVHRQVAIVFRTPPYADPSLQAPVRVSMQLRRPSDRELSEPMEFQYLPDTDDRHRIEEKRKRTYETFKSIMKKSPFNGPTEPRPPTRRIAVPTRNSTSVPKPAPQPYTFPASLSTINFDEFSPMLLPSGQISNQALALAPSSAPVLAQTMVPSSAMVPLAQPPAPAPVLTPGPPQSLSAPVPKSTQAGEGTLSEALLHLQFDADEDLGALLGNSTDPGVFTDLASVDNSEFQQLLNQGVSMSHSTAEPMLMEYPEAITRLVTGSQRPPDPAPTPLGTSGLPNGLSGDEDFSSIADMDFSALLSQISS

On to `CC1(C)[C@@H](O[C@H]2O[C@H](C(=O)O)[C@@H](O)[C@H](O)[C@H]2O)CC[C@]2(C)[C@H]3C(=O)C=C4[C@@H]5C[C@@](C)(C(=O)O)CC[C@]5(C)CC[C@@]4(C)[C@]3(C)CC[C@@H]12`, for which the inhibition result in the data set with RAW264.7 [1] and in the data set with RAW264.7 [3] was “Active” throughout. Also, the viability at 24 h, 40 µM in data set [2] was more than 96%.
With `COc1cc2c(c(OC)c1OC)-c1ccc(OC)c(=O)cc1[C@@H](NC(C)=O)CC2`, the outcome with Mus musculus [4], with Mus musculus [5] and with Mus musculus [6] was Active.
Consider `CC1(C)[C@@H](O[C@H]2O[C@H](C(=O)O)[C@@H](O)[C@H](O)[C@H]2O[C@@H]2O[C@H](C(=O)O)[C@@H](O)[C@H](O)[C@H]2O)CC[C@]2(C)[C@H]3C(=O)C=C4[C@H]5C[C@@](C)(C(=O)O)CC[C@]5(C)CC[C@@]4(C)[C@]3(C)CC[C@@H]12`, for which the inhibition result with RAW264.7 [1] and in the data set on RAW264.7 [3] was “Active” each time. In addition, the viability at 24 h, 40 µM in [2] was more than 96%.
For the molecule `CC1(C)[C@@H](O[C@H]2O[C@H](C(=O)O)[C@@H](O)[C@H](O)[C@H]2O[C@@H]2O[C@H](C(=O)O)[C@@H](O)[C@H](O)[C@H]2O)CC[C@]2(C)[C@H]3C(=O)C=C4[C@@H]5C[C@@](C)(C(=O)O)CC[C@]5(C)CC[C@@]4(C)[C@]3(C)CC[C@@H]12` [GLYCYRRHIZIN], the inhibition entry in the data set on RAW264.7 [1] and in the data set on RAW264.7 [3] was “Active” each time. The viability at 24 h, 40 µM in data set [2] was more than 96%.
With `CC1(C)[C@@H](O)CC[C@]2(C)[C@H]3C(=O)C=C4[C@@H]5C[C@@](C)(C(=O)O)CC[C@]5(C)CC[C@@]4(C)[C@]3(C)CC[C@@H]12` [ENOXOLONE], the inhibition entry with RAW264.7 [1] and with RAW264.7 [3] was “Active” in each case. In data set [2], the viability at 24 h, 40 µM was more than 96%.
For the molecule `CC1(C)[C@@H](O)CC[C@]2(C)[C@H]3C(=O)C=C4[C@H]5C[C@@](C)(C(=O)O)CC[C@]5(C)CC[C@@]4(C)[C@]3(C)CC[C@@H]12` [18alpha-GLYCYRRHETINIC ACID], the inhibition result with RAW264.7 [1] and in the data set on RAW264.7 [3] was “Active” each time. Further, the viability at 24 h, 40 µM in [2] was more than 96%.
Take `CC1(C)[C@@H](O[C@H]2O[C@H](C(=O)O)[C@@H](O)[C@H](O)[C@H]2O)CC[C@]2(C)[C@H]3C(=O)C=C4[C@H]5C[C@@](C)(C(=O)O)CC[C@]5(C)CC[C@@]4(C)[C@]3(C)CC[C@@H]12`: the inhibition at 40 µM in the data set on RAW264.7 [1] was more than 70%. Moreover, the result in the data set on Mus musculus [7], with Mus musculus [10] and in the data set with Mus musculus [11] was Active. Besides, the inhibition result in the data set with RAW264.7 [8], in the data set on RAW264.7 [9] and in the data set on RAW264.7 [15] was “Dose-dependent effect” throughout. In data set [2], the viability at 24 h, 40 µM was more than 96%. For the same molecule, the inhibition result (in the data set with RAW264.7 [3]; in [12]; in data set [13]; in data set [14]) was “Active” throughout.
